Measured values: ChEMBL document CHEMBL1130383, “Anesthetic activity of novel water-soluble 2 beta-morpholinyl steroids and their modulatory effects at GABAA receptors” (J Med Chem, 1997)

Legend:
[1] = tested on: Mus musculus; experiment: Hypnotic dose by observing loss of righting reflex for a minimum period of 30 sec in 50% of treated mice after iv administration; caused convulsions and not tested further; type: functional, organism-based
[2] = target: GABA-A receptor; anion channel (Bos taurus) (UniProt P10063+P08220+P20237+P08219+P10064+P22300); experiment: Concentration required to potentiate GABA-evoked currents in voltage-clamped bovine chromaffin cells by 300%; type: functional
How it was run: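 Adult bovine chromaffin cells, primary culture, recorded 4 h to 2 days after plating. Whole-cell patch clamp, continuous superfusion with 140 mM NaCl, 2.8 mM KCl, 2 mM MgCl2, 1 mM CaCl2, 10 mM HEPES (pH 7.2). CsCl-based pipette solution, room temperature (18–22 °C). Currents filtered at 500 Hz. Steroid concentration enhancing the GABA-evoked response by 300% of control was interpolated; mean ± SEM of N cells.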

[3] = organism: Mus musculus; experiment: Effect on interval between loss of righting reflex and return to righting reflex (sleep duration) was measured at a dose twice that of hypnotic dose; caused convulsions and was not tested for the sleeping duration; type: functional, organism-based
[4] = target: GABA-A receptor; anion channel; experiment: The concentration required to inhibit 50% of binding of [35S]TBPS to Gamma-aminobutyric acid A receptor to rat whole brain membranes.; type: cell membranes
[5] = Therapeutic index by the ratio between LD50 to HD50
[6] = tested on: Mus musculus; experiment: Hypnotic dose was determined by observing loss of righting reflex for a minimum period of 30 sec in 50% of treated mice after i.v. administration.; type: functional
How it was run: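 Male CFLP mice (25–35 g), tested in the light period. Groups of eight received an i.v. lateral tail vein injection over 10 s (10 mL kg-1) on a μmol/kg dose series, e.g. 2–16, with extra doses added. Vehicle was saline for amine salts; standards were in HPCD/saline, emulsion or saline. HD50 with 95% confidence limits was obtained by probit analysis of the fraction showing LRR ≥30 s.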

Question: What does the source list for C[C@]12C[C@H](N3CCOCC3)[C@@H](O)C[C@@H]1CC[C@H]1[C@@H]3CC[C@H](C(=O)CCl)[C@@]3(C)CC(=O)[C@@H]12?
Answer: HD50 [1]: Convulsant; POT [2]: 1500 nM; SD [3]: Convulsant; IC50 [4]: 9040 nM

Question: With CC(=O)[C@H]1CC[C@H]2[C@@H]3CC[C@H]4C[C@H](O)[C@@H](N5C[C@@H](C)O[C@@H](C)C5)C[C@]4(C)[C@H]3C(=O)C[C@]12C as the molecule, how does the selectivity ratio [5] read?
Answer: 5.8

Question: And the HD50 [6]?
Answer: 14.4 µM/kg

Question: And the IC50 [4]?
Answer: 3200 nM

Question: For CCCC(C)C1(CC)C(=O)NC(=S)NC1=O (stereo not drawn) [THIOPENTAL], which selectivity ratio [5] is on record?
Answer: 3.7

Question: And the HD50 [6]?
Answer: 83 µM/kg

Question: What about the POT [2] of the same molecule?
Answer: 30000 nM

Question: And the IC50 [4]?
Answer: 29500 nM

Question: Which selectivity ratio [5] does the source give for C[C@]12C[C@H](N3CCOCC3)[C@@H](O)C[C@@H]1CC[C@@H]1[C@@H]2CC[C@]2(C)[C@@H](C(=O)CCl)CC[C@@H]12 here?
Answer: 6.1

Question: What about the HD50 [6] of the same molecule?
Answer: 8.5 µM/kg

Question: What about the POT [2] of the same molecule?
Answer: 150 nM

Question: And the IC50 [4]?
Answer: 171 nM

Question: Which results are given for CC[C@@H]1CN([C@H]2C[C@@]3(C)[C@@H](CC[C@H]4[C@@H]5CC[C@H](C(C)=O)[C@@]5(C)CC(=O)[C@@H]43)C[C@@H]2O)CCO1?
Answer: selectivity ratio [5]: 5.8; HD50 [6]: 8.7 µM/kg; POT [2]: 910 nM; IC50 [4]: 317 nM

Question: With CC(=O)SCC(=O)[C@H]1CC[C@H]2[C@@H]3CC[C@H]4C[C@H](O)[C@@H](N5CCOC(C)(C)C5)C[C@]4(C)[C@H]3CC[C@]12C as the molecule, how does the HD50 [1] read?
Answer: Convulsant

Question: And the SD [3]?
Answer: Convulsant

Question: And the IC50 [4]?
Answer: 32 nM

Question: What does the source list for CC(=O)[C@H]1CC[C@H]2[C@@H]3CC[C@H]4C[C@H](O)[C@@H](N5CCSC(C)(C)C5)C[C@]4(C)[C@H]3C(=O)C[C@]12C?
Answer: selectivity ratio [5]: 16.3; HD50 [6]: 13.7 µM/kg; IC50 [4]: 209 nM

Question: With CC(=O)[C@H]1CC[C@H]2[C@@H]3CC[C@H]4C[C@H](O)[C@@H](N5CCO[C@H](C(C)C)C5)C[C@]4(C)[C@H]3C(=O)C[C@]12C as the molecule, how does the selectivity ratio [5] read?
Answer: 9.9

Question: And the HD50 [6]?
Answer: 3.4 µM/kg

Question: And the IC50 [4]?
Answer: 90 nM

Question: What does the source list for CC(=O)[C@H]1CC[C@H]2[C@@H]3CC[C@H]4C[C@H](O)CC[C@]4(C)[C@H]3CC[C@]12C [BREXANOLONE]?
Answer: HD50 [6]: 10 µM/kg; POT [2]: 105 nM; IC50 [4]: 91 nM

Question: With CC(=O)OCC(=O)[C@H]1CC[C@H]2[C@@H]3CC[C@H]4C[C@H](O)[C@@H](N5CCOCC5)C[C@]4(C)[C@H]3CC[C@]12C as the molecule, how does the HD50 [6] read?
Answer: 31 µM/kg

Question: And the POT [2]?
Answer: 660 nM

Question: What about the IC50 [4] of the same molecule?
Answer: 270 nM

Question: For C[C@]12C[C@H](N3CCOCC3)[C@@H](O)C[C@@H]1CC[C@@H]1[C@@H]2CC[C@]2(C)[C@@H](C(=O)CO)CC[C@@H]12, which HD50 [6] is on record?
Answer: 31.6 µM/kg

Question: And the POT [2]?
Answer: 2300 nM

Question: And the IC50 [4]?
Answer: 3040 nM

Question: With CC(=O)[C@H]1CC[C@H]2[C@@H]3CC[C@H]4C[C@H](O)[C@@H](N5CCOCC5)C[C@]4(C)[C@H]3C(=O)C[C@]12C as the molecule, how does the selectivity ratio [5] read?
Answer: 4.6

Question: What about the HD50 [6] of the same molecule?
Answer: 34.6 µM/kg

Question: And the IC50 [4]?
Answer: 2560 nM

Question: Which selectivity ratio [5] does the source give for CC(C)c1cccc(C(C)C)c1O [PROPOFOL] here?
Answer: 3.5

Question: And the HD50 [6]?
Answer: 68 µM/kg

Question: And the POT [2]?
Answer: 2000 nM
